Assay results from ChEMBL document CHEMBL5724801, “EUbOPEN Chemogenomics Library - Multiplex” (2024).
“And” between values parts separate entries of the source, which are not always exact repeats. Equal entries are not always repeated.

System: U2OS
Assay: Multiplex assay against U2OS
Format: toxicity, cell-based
Conditions: human
Summary of the method: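 Cells were classed with CellPathfinder machine-learning gating, first as Hoechst high-intensity objects or normal cells, then (normal cells) as healthy, pyknosed or fragmented nuclei, and finally (pyknosed cells) as mitotic or apoptotic. Staining of live cells at seeding used Hoechst33342, BioTracker Green Microtubule Cytoskeleton Dye, MitoTracker Red and Annexin V Alexa Fluor 680, with imaging on a CQ1 microscope at 37°C and 5% CO2 after compound addition. Tubulin, mitochondrial-mass and membrane-permeability phenotypes are per cents of healthy-nucleus cells.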

[1] = 12 h, 1 µM, compound concentration 1 uM
[2] = 12 h, 10 µM, compound concentration 10 uM
[3] = 24 h, 1 µM, compound concentration 1 uM
[4] = 24 h, 10 µM, compound concentration 10 uM
[5] = 48 h, 1 µM, compound concentration 1 uM
[6] = 48 h, 10 µM, compound concentration 10 uM

Cc1cc(C)cc(C(=O)NOCCCCCC(=O)NO)c1
Population Apoptotic (%) [1]: 33.33% and 45.83% | Population Fragmented Nuclei (%) [1]: 2.19% and 1.16% | Population Healthy Nuclei (%) [1]: 82.02% and 84.97% | Population Hoechst High Intensity Objects (%) [1]: 0% | Population Membrane Permeable-Phenotype (%) [1]: 0.53% and 4.08% | Population Mitochondria Different-Phenotype (%) [1]: 0.27% and 4.08% | Population Mitotic Cells (%) [1]: 66.67% and 54.17% | Population Normal (%) [1]: 100% | Population Pyknosed Nuclei (%) [1]: 15.79% and 13.87% | Population Tubulin-Different-Phenotype (%) [1]: 0.8% and 1.36% | Total Cell Count [1]: 456 and 173 | Population Apoptotic (%) [2]: 27.78% and 30.23% | Population Fragmented Nuclei (%) [2]: 2.46% and 2.56% | Population Healthy Nuclei (%) [2]: 79.85% and 69.87% | Population Hoechst High Intensity Objects (%) [2]: 0% | Population Membrane Permeable-Phenotype (%) [2]: 1.23% and 4.59% | Population Mitochondria Different-Phenotype (%) [2]: 0.31% and 9.17% | Population Mitotic Cells (%) [2]: 72.22% and 69.77% | Population Normal (%) [2]: 100% | Population Pyknosed Nuclei (%) [2]: 17.69% and 27.56% | Population Tubulin-Different-Phenotype (%) [2]: 2.46% and 1.83% | Total Cell Count [2]: 407 and 156 | Population Apoptotic (%) [3]: 42.11% and 38.46% | Population Fragmented Nuclei (%) [3]: 5.65% and 5.61% | Population Healthy Nuclei (%) [3]: 59.88% and 61.22% | Population Hoechst High Intensity Objects (%) [3]: 0% | Population Membrane Permeable-Phenotype (%) [3]: 0.67% and 1.67% | Population Mitochondria Different-Phenotype (%) [3]: 0.34% and 5% | Population Mitotic Cells (%) [3]: 57.89% and 61.54% | Population Normal (%) [3]: 100% | Population Pyknosed Nuclei (%) [3]: 34.48% and 33.16% | Population Tubulin-Different-Phenotype (%) [3]: 3.37% and 1.67% | Total Cell Count [3]: 496 and 196 | Population Apoptotic (%) [4]: 36.05% and 42.86% | Population Fragmented Nuclei (%) [4]: 8.75% and 10% | Population Healthy Nuclei (%) [4]: 30.26% and 41.88% | Population Hoechst High Intensity Objects (%) [4]: 0% | Population Membrane Permeable-Phenotype (%) [4]: 0.78% and 10.45% | Population Mitochondria Different-Phenotype (%) [4]: 0% and 4.48% | Population Mitotic Cells (%) [4]: 63.95% and 57.14% | Population Normal (%) [4]: 100% | Population Pyknosed Nuclei (%) [4]: 60.99% and 48.12% | Population Tubulin-Different-Phenotype (%) [4]: 3.12% and 11.94% | Total Cell Count [4]: 423 and 160 | Population Apoptotic (%) [5]: 77.2% and 80.52% | Population Fragmented Nuclei (%) [5]: 9.29% and 8.45% | Population Healthy Nuclei (%) [5]: 55.56% and 55.4% | Population Hoechst High Intensity Objects (%) [5]: 0.18% and 0% | Population Membrane Permeable-Phenotype (%) [5]: 4.92% and 7.63% | Population Mitochondria Different-Phenotype (%) [5]: 0.66% and 5.93% | Population Mitotic Cells (%) [5]: 22.8% and 19.48% | Population Normal (%) [5]: 99.82% and 100% | Population Pyknosed Nuclei (%) [5]: 35.15% and 36.15% | Population Tubulin-Different-Phenotype (%) [5]: 6.89% and 8.47% | Total Cell Count [5]: 550 and 213 | Population Apoptotic (%) [6]: 79.12% and 92.94% | Population Fragmented Nuclei (%) [6]: 3.39% and 4.58% | Population Healthy Nuclei (%) [6]: 31.59% and 39.87% | Population Hoechst High Intensity Objects (%) [6]: 0% | Population Membrane Permeable-Phenotype (%) [6]: 15.7% and 31.15% | Population Mitochondria Different-Phenotype (%) [6]: 0.83% and 3.28% | Population Mitotic Cells (%) [6]: 20.88% and 7.06% | Population Normal (%) [6]: 100% | Population Pyknosed Nuclei (%) [6]: 65.01% and 55.56% | Population Tubulin-Different-Phenotype (%) [6]: 44.63% and 32.79% | Total Cell Count [6]: 383 and 153

Cn1ncnc1COc1nn2c(-c3cc(F)ccc3F)nnc2cc1C(C)(C)C
Population Apoptotic (%) [1]: 55.26% and 53.85% | Population Fragmented Nuclei (%) [1]: 0.89% and 4.24% | Population Healthy Nuclei (%) [1]: 90.6% and 80% | Population Hoechst High Intensity Objects (%) [1]: 0% | Population Mitochondria Different-Phenotype (%) [1]: 0% and 7.58% | Population Mitotic Cells (%) [1]: 44.74% and 46.15% | Population Normal (%) [1]: 100% | Population Pyknosed Nuclei (%) [1]: 8.5% and 15.76% | Population Tubulin-Different-Phenotype (%) [1]: 1.23% and 0.76% | Total Cell Count [1]: 447 and 165 | Population Apoptotic (%) [2]: 36.84% and 41.18% | Population Fragmented Nuclei (%) [2]: 1.2% and 0.65% | Population Healthy Nuclei (%) [2]: 87.43% and 88.24% | Population Hoechst High Intensity Objects (%) [2]: 0% | Population Mitotic Cells (%) [2]: 63.16% and 58.82% | Population Normal (%) [2]: 100% | Population Pyknosed Nuclei (%) [2]: 11.38% and 11.11% | Population Tubulin-Different-Phenotype (%) [2]: 1.71% and 1.48% | Total Cell Count [2]: 334 and 153 | Population Apoptotic (%) [3]: 33.9% and 52.63% | Population Fragmented Nuclei (%) [3]: 0.96% and 3.02% | Population Healthy Nuclei (%) [3]: 89.63% and 77.89% | Population Hoechst High Intensity Objects (%) [3]: 0% | Population Mitochondria Different-Phenotype (%) [3]: 0% and 7.74% | Population Mitotic Cells (%) [3]: 66.1% and 47.37% | Population Normal (%) [3]: 100% | Population Pyknosed Nuclei (%) [3]: 9.41% and 19.1% | Population Tubulin-Different-Phenotype (%) [3]: 0.53% and 0.65% | Population Apoptotic (%) [4]: 30.77% and 47.83% | Population Fragmented Nuclei (%) [4]: 1.81% and 3.66% | Population Healthy Nuclei (%) [4]: 86.39% and 84.29% | Population Hoechst High Intensity Objects (%) [4]: 0% and 0.52% | Population Mitochondria Different-Phenotype (%) [4]: 0% and 3.73% | Population Mitotic Cells (%) [4]: 69.23% and 52.17% | Population Normal (%) [4]: 100% and 99.48% | Population Pyknosed Nuclei (%) [4]: 11.79% and 12.04% | Population Tubulin-Different-Phenotype (%) [4]: 2.62% and 1.24% | Total Cell Count [4]: 441 and 192 | Population Apoptotic (%) [5]: 43.96% and 63.41% | Population Fragmented Nuclei (%) [5]: 3.06% and 2.48% | Population Healthy Nuclei (%) [5]: 88.51% and 84.83% | Population Hoechst High Intensity Objects (%) [5]: 0% and 0.31% | Population Mitochondria Different-Phenotype (%) [5]: 0% and 6.93% | Population Mitotic Cells (%) [5]: 56.04% and 36.59% | Population Normal (%) [5]: 100% and 99.69% | Population Pyknosed Nuclei (%) [5]: 8.43% and 12.69% | Population Tubulin-Different-Phenotype (%) [5]: 1.05% and 0.73% | Population Apoptotic (%) [6]: 56.04% and 51.22% | Population Fragmented Nuclei (%) [6]: 2.31% and 1.96% | Population Healthy Nuclei (%) [6]: 87.15% and 84.64% | Population Hoechst High Intensity Objects (%) [6]: 0% | Population Mitochondria Different-Phenotype (%) [6]: 0.13% and 5.41% | Population Mitotic Cells (%) [6]: 43.96% and 48.78% | Population Normal (%) [6]: 100% | Population Pyknosed Nuclei (%) [6]: 10.53% and 13.4% | Population Tubulin-Different-Phenotype (%) [6]: 1.86% and 1.54% | Total Cell Count [6]: 864 and 306
